Columns and labels:
K562 = assay: Antiproliferative activity against human K562 cells after 72 hrs by CellTiter-Glo luminescent cell viability assay; format: functional, cell-based; settings: K562, 72 h
In short: (§1)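 Cells in exponential growth exposed to a range of inhibitor concentrations for 72 h. CellTiter-Glo reagent added, mixed 2 min to lyse cells, luminescence read 10 min later. IC50 derived from the concentration–response. Replicates n ≥ 2, mean shown.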

A549 = assay: Antiproliferative activity against human A549 cells after 72 hrs by CellTiter-Glo luminescent cell viability assay; format: functional, cell-based; settings: A549, 72 h; in short: as §1
HCT-116 = assay: Antiproliferative activity against human HCT116 cells after 72 hrs by CellTiter-Glo luminescent cell viability assay; format: functional, cell-based; settings: HCT-116, 72 h; in short: as §1
Histone deacetylase = assay: Inhibition of human HDAC in HeLa cell nuclear extracts using KI-104 Fluor de Lys as substrate by fluorescence assay; format: protein assay
In short: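 HDAC activity from partially purified HeLa nuclear extracts, using a fluorogenic acetylated histone peptide (Fluor de Lys) as substrate. Replicates n ≥ 2, mean values reported.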

[1] = Oral bioavailability in mouse; format: ADME, organism-based; settings: in vivo
[2] = Clearance in mouse; format: ADME, organism-based; settings: in vivo

Compound	IC50 (K562) [µM]	IC50 (A549) [µM]	IC50 (HCT-116) [µM]	IC50 (Histone deacetylase) [µM]	bioavailability [1] [%]	clearance [2] [mL/min/kg]
CC(=O)N1CCC2(CC1)CC(=O)c1cc(C(=O)NO)ccc1O2	> 50	> 50	> 50	> 50		
CN1CCC2(CC1)CC(=O)c1cc(/C=C/C(=O)NO)ccc1O2	0.806	1.04	0.266	0.288		
O=C(NO)c1ccc2c(c1)C(=O)CC1(CCN(Cc3ccccc3)CC1)O2	16	22	15	24		
O=C(NO)c1ccc2c(c1)C(=O)CC1(CCN(C(=O)c3ccccc3)CC1)O2	> 50	> 50	> 50	29		
O=C(/C=C/c1ccc2c(c1)C(O)CC1(CCN(Cc3ccccc3)CC1)O2)NO (stereo not given)	2.95	5.25	2.33	1.21		
CN1CCC2(CC1)CC(=O)c1cc(C(=O)NO)ccc1O2	> 50	> 50	> 50	> 50		
O=C(/C=C/c1ccc2c(c1)OC1(CCN(Cc3ccccc3)CC1)CC2=O)NO	8.94	12.2	8.41	2.173		
CCOC(=O)N1CCC2(CC1)CC(=O)c1cc(/C=C/C(=O)NO)ccc1O2	2.08	5.27	2.14	0.14		
O=C(/C=C/c1ccc2c(c1)C=CC1(CCN(Cc3ccccc3)CC1)O2)NO	3.27	4.7	3.51	1.19		
O=C(/C=C/c1ccc2c(c1)CCC1(CCN(Cc3ccccc3)CC1)O2)NO	38.6	≥ 50	28.2	9.02		
O=C(/C=C/c1ccc2c(c1)C(=O)CC1(CCNCC1)O2)NO	5.77	2.72	1.59	0.082		
O=C(/C=C/c1cccc(S(=O)(=O)Nc2ccccc2)c1)NO [BELINOSTAT]					< 10	193
O=C(/C=C/c1ccc2c(c1)C(=O)CC1(CCN(C(=O)c3ccccc3)CC1)O2)NO	1.65	5.52	2.2	0.316		
Cc1[nH]c2ccccc2c1CCNCc1ccc(/C=C/C(=O)NO)cc1 [PANOBINOSTAT]					< 10	305
CC(=O)NC1CC2(CCN(Cc3ccccc3)CC2)Oc2ccc(/C=C/C(=O)NO)cc21 (stereo not given)	> 50	> 50	32.8	5.15		
CC(=O)N1CCC2(CC1)CC(=O)c1cc(/C=C/C(=O)NO)ccc1O2	9.37	26.2	5.66	0.641		
O=C(CCCCCCC(=O)Nc1ccccc1)NO [VORINOSTAT]					< 10	
O=C(/C=C/c1ccc2c(c1)C(=O)C1(CCN(Cc3ccccc3)CC1)O2)NO	4.11	5.94	3.1	0.932		
CN1CCC2(CC1)CC(=O)c1ccc(/C=C/C(=O)NO)cc1O2	4.5	3.76	5.72	5.84		
O=C(/C=C/c1ccc2c(c1)OC1(CCNCC1)CC2=O)NO	> 50	24.8	35.5	1.41		
O=C(/C=C/c1ccc2c(c1)C(=O)C1(CCN(C(=O)c3ccccc3)CC1)O2)NO	7.43	22.1	12.3	2.55		
CCOC(=O)N1CCC2(CC1)Oc1ccc(/C=C/C(=O)NO)cc1C2=O	2.61	20.2	11.8	2.99		
CN1CCC2(CC1)Oc1ccc(/C=C/C(=O)NO)cc1C2=O	0.397	1.07	0.337	0.538		
CC(=O)N1CCC2(CC1)CC(=O)c1ccc(/C=C/C(=O)NO)cc1O2	6.08	11.3	36	1.04		
CCOC(=O)N1CCC2(CC1)CC(=O)c1ccc(/C=C/C(=O)NO)cc1O2	2.19	2.78	3.03	0.408		
O=C(/C=C/c1ccc2c(c1)C(=O)C1(CCNCC1)O2)NO	1.69	1.09	0.832	0.221		
O=C(/C=C/c1ccc2c(c1)OC1(CCN(C(=O)c3ccccc3)CC1)CC2=O)NO	3.19	8.78	4.92	0.366		
CC(=O)N1CCC2(CC1)Oc1ccc(/C=C/C(=O)NO)cc1C2=O	> 50	> 50	> 50	> 50		
